Data from ChEMBL document CHEMBL4270599, “Synthesis of a 3'-C-ethynyl-β-d-ribofuranose purine nucleoside library: Discovery of C7-deazapurine analogs as potent antiproliferative nucleosides” (Eur J Med Chem, 2018).

Columns and labels:
NCI-H322M [1] = assay: Cytotoxicity against human NCI-H322M cells after 48 hrs by SRB assay; format: functional
LOX IMVI [2] = assay: Cytotoxicity against human LOXIMVI cells after 48 hrs by SRB assay; format: functional
SK-MEL-2 = assay: Cytotoxicity against human SK-MEL-2 cells after 48 hrs by SRB assay; format: functional; conditions: SK-MEL-2, 48 h; for CC50: read-out: LC50 (the source's name)
SN12C [3] = assay: Cytotoxicity against human SN12C cells after 48 hrs by SRB assay; format: functional
EKVX = assay: Growth inhibition of human EKVX cells assessed as cell growth at 10^-8 M incubated for 48 hrs by sulforhodamine B assay relative to control; format: functional; conditions: read-out: Activity
HOP-92 = assay: Growth inhibition of human HOP92 cells assessed as cell growth at 10^-8 M incubated for 48 hrs by sulforhodamine B assay relative to control; format: functional; conditions: HOP-92, 48 h, read-out: Activity
NCI-H322M [4] = assay: Growth inhibition of human NCI-H322M cells assessed as cell growth at 10^-8 M incubated for 48 hrs by sulforhodamine B assay relative to control; format: functional; conditions: read-out: Activity
HCC 2998 = assay: Growth inhibition of human HCC2998 cells assessed as cell growth at 10^-8 M incubated for 48 hrs by sulforhodamine B assay relative to control; format: functional; conditions: HCC 2998, 48 h, read-out: Activity
KM12 = assay: Growth inhibition of human KM12 cells assessed as cell growth at 10^-8 M incubated for 48 hrs by sulforhodamine B assay relative to control; format: functional; conditions: KM12, 48 h, read-out: Activity
SF-539 = assay: Growth inhibition of human SF539 cells assessed as cell growth at 10^-8 M incubated for 48 hrs by sulforhodamine B assay relative to control; format: functional; conditions: SF-539, 48 h, read-out: Activity
SNB-19 = assay: Growth inhibition of human SNB19 cells assessed as cell growth at 10^-8 M incubated for 48 hrs by sulforhodamine B assay relative to control; format: functional; conditions: SNB-19, 48 h, read-out: Activity
OVCAR-5 [5] = assay: Growth inhibition of human OVCAR5 cells assessed as cell growth at 10^-8 M incubated for 48 hrs by sulforhodamine B assay relative to control; format: functional; conditions: OVCAR-5, 48 h, read-out: Activity
A498 = assay: Growth inhibition of human A498 cells assessed as cell growth at 10^-8 M incubated for 48 hrs by sulforhodamine B assay relative to control; format: functional; conditions: A498, 48 h, read-out: Activity
SN12C [6] = assay: Growth inhibition of human SN12C cells assessed as cell growth at 10^-8 M incubated for 48 hrs by sulforhodamine B assay relative to control; format: functional; conditions: read-out: Activity
T47D = assay: Growth inhibition of human T47D cells assessed as cell growth at 10^-8 M incubated for 48 hrs by sulforhodamine B assay relative to control; format: functional; conditions: read-out: Activity
A549 = assay: Growth inhibition of human A549/ATCC cells assessed as cell growth at 10^-7 M incubated for 48 hrs by sulforhodamine B assay relative to control; format: functional; conditions: A549, 48 h, read-out: Activity
SNB-75 = assay: Growth inhibition of human SNB75 cells assessed as cell growth at 10^-7 M incubated for 48 hrs by sulforhodamine B assay relative to control; format: functional; conditions: SNB-75, 48 h, read-out: Activity
LOX IMVI [7] = assay: Growth inhibition of human LOXIMVI cells assessed as cell growth at 10^-7 M incubated for 48 hrs by sulforhodamine B assay relative to control; format: functional; conditions: read-out: Activity
MDA-MB-435 = assay: Growth inhibition of human MDA-MB-435 cells assessed as cell growth at 10^-7 M incubated for 48 hrs by sulforhodamine B assay relative to control; format: functional; conditions: MDA-MB-435, 48 h, read-out: Activity
MDA-MB-231 [8] = assay: Growth inhibition of human MDA-MB-231 cells assessed as cell growth at 10^-7 M incubated for 48 hrs by sulforhodamine B assay relative to control; format: functional; conditions: MDA-MB-231, 48 h, read-out: Activity
SR [9] = assay: Growth inhibition of human SR cells assessed as cell growth at 10^-6 M incubated for 48 hrs by sulforhodamine B assay relative to control; format: functional; conditions: read-out: Activity
OVCAR-5 [10] = assay: Growth inhibition of human OVCAR5 cells assessed as cell growth at 10^-6 M incubated for 48 hrs by sulforhodamine B assay relative to control; format: functional; conditions: OVCAR-5, 48 h, read-out: Activity
NCI/ADR-RES = assay: Growth inhibition of human NCI/ADR-RES cells assessed as cell growth at 10^-6 M incubated for 48 hrs by sulforhodamine B assay relative to control; format: functional; conditions: read-out: Activity
MDA-MB-231 [11] = assay: Growth inhibition of human MDA-MB-231 cells assessed as cell growth at 10^-6 M incubated for 48 hrs by sulforhodamine B assay relative to control; format: functional; conditions: MDA-MB-231, 48 h, read-out: Activity
NCI-H226 [12] = assay: Growth inhibition of human NCI-H226 cells assessed as cell growth at 10^-5 M incubated for 48 hrs by sulforhodamine B assay relative to control; format: functional; conditions: NCI-H226, 48 h, read-out: Activity
OVCAR-4 = assay: Growth inhibition of human OVCAR4 cells assessed as cell growth at 10^-5 M incubated for 48 hrs by sulforhodamine B assay relative to control; format: functional; conditions: OVCAR-4, 48 h, read-out: Activity
MCF7 = assay: Growth inhibition of human MCF7 cells assessed as cell growth at 10^-5 M incubated for 48 hrs by sulforhodamine B assay relative to control; format: functional; conditions: MCF7, 48 h, read-out: Activity
SR [13] = assay: Growth inhibition of human SR cells assessed as cell growth at 10^-4 M incubated for 48 hrs by sulforhodamine B assay relative to control; format: functional; conditions: read-out: Activity
NCI-H226 [14] = assay: Growth inhibition of human NCI-H226 cells assessed as cell growth at 10^-4 M incubated for 48 hrs by sulforhodamine B assay relative to control; format: functional; conditions: NCI-H226, 48 h, read-out: Activity
MDA-MB-231 [15] = assay: Growth inhibition of human MDA-MB-231 cells assessed as cell growth at 10^-4 M incubated for 48 hrs by sulforhodamine B assay relative to control; format: functional; conditions: MDA-MB-231, 48 h, read-out: Activity
UACC-62 [16] = assay: Growth inhibition of human UACC62 cells assessed as cell growth at 10^-8 M incubated for 48 hrs by sulforhodamine B assay relative to control; format: functional; conditions: UACC-62, 48 h, read-out: Activity
UACC-62 [17] = assay: Growth inhibition of human UACC62 cells assessed as cell growth at 10^-7 M incubated for 48 hrs by sulforhodamine B assay relative to control; format: functional; conditions: UACC-62, 48 h, read-out: Activity
HMEC-1 = assay: Antiproliferative activity against HMEC1 cells after 4 days by Coulter counter method; format: cell-based; conditions: Homo sapiens, HMEC-1, 96 h
Procedure, shortened: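 Primary HUVEC, primary HMVEC-d and the HMEC-1 line seeded at 20,000 cells/well in gelatin-coated plates in EC growth medium (EGM2). After overnight incubation, 5-fold compound dilutions added. Cells proliferated four days with compound, then trypsinized and counted by Coulter counter to derive IC₅₀.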

[18] = read-out: LC50 (the source's name)
[19] = read-out: pLC50 (the source's name) (converted)

`C#C[C@@]1(O)[C@@H](CO)O[C@@H](n2cc(F)c3c(N)ncnc32)[C@@H]1O` gave a CC50 (NCI-H322M [1]; [18]) of over 100000 nM, a TGI (NCI-H322M [1]; read-out: TGI) of 4480 nM and a GI50 (NCI-H322M [1]; read-out: pGI50 (converted)) of 501 nM. It also gave a TGI (NCI-H322M [1]; read-out: pTGI (converted)) of 4470 nM, a TGI (LOX IMVI [2]; read-out: TGI) of 1110 nM and a GI50 (LOX IMVI [2]; read-out: pGI50 (converted)) of 282 nM. The CC50 (LOX IMVI [2]; [19]) was 4570 nM, the TGI (LOX IMVI [2]; read-out: pTGI (converted)) was 1120 nM and the CC50 (SK-MEL-2) was over 100000 nM. It also gave a TGI (SK-MEL-2; read-out: TGI) of 2870 nM, a GI50 (SK-MEL-2; read-out: pGI50 (converted)) of 447 nM and a TGI (SK-MEL-2; read-out: pTGI (converted)) of 2880 nM. It also gave a TGI (SN12C [3]; read-out: TGI) of 4740 nM, a CC50 (SN12C [3]; [19]) of over 100000 nM and a TGI (SN12C [3]; read-out: pTGI (converted)) of 4790 nM. The growth at 0.01 µM (EKVX) was 94%, the growth at 0.01 µM (HOP-92) was 121% and the growth at 0.01 µM (NCI-H322M [4]) was 93%. For the same compound, the growth at 0.01 µM (HCC 2998) was 98%, the growth at 0.01 µM (KM12) was 104% and the growth at 0.01 µM (SF-539) was 104%. It also gave a growth at 0.01 µM (SNB-19) of 93%, a growth at 0.01 µM (OVCAR-5 [5]) of 96% and a growth at 0.01 µM (A498) of 86%. It also gave a growth at 0.01 µM (SN12C [6]) of 94%, a growth at 0.01 µM (T47D) of 101% and a growth at 0.1 µM (A549) of 92%. For the same compound, the growth at 0.1 µM (SNB-75) was 107%, the growth at 0.1 µM (LOX IMVI [7]) was 87% and the growth at 0.1 µM (MDA-MB-435) was 86%. For the same compound, the growth at 0.1 µM (MDA-MB-231 [8]) was 88%, the growth at 1 µM (SR [9]) was 9% and the growth at 1 µM (OVCAR-5 [10]) was 65%. It also gave a growth at 1 µM (NCI/ADR-RES) of 22%, a growth at 1 µM (MDA-MB-231 [11]) of 22% and a growth at 10 µM (NCI-H226 [12]) of -44%. It also gave a growth at 10 µM (OVCAR-4) of -3%, a growth at 10 µM (MCF7) of 1% and a growth at 100 µM (SR [13]) of 3%. The growth at 100 µM (NCI-H226 [14]) was -45%, the growth at 100 µM (MDA-MB-231 [15]) was -35% and the growth at 0.01 µM (UACC-62 [16]) was 94%. It also gave a growth at 0.1 µM (UACC-62 [17]) of 91% and an IC50 (HMEC-1) of 61 nM.

Work on `C#C[C@@]1(O)[C@@H](CO)O[C@@H](n2cc(Cl)c3c(N)ncnc32)[C@@H]1O` yielded a GI50 (NCI-H322M [1]; read-out: GI50) of 206 to 334 nM, a TGI (NCI-H322M [1]; read-out: TGI) of 2120 to 4630 nM and a CC50 (NCI-H322M [1]; [19]) of over 100000 nM. It also gave a GI50 (LOX IMVI [2]; read-out: GI50) of 36 to 81.4 nM, a CC50 (LOX IMVI [2]; [18]) of 756 to 871 nM and a TGI (LOX IMVI [2]; read-out: TGI) of 226 to 284 nM. For the same compound, the GI50 (SK-MEL-2; read-out: GI50) was 83.5 to 146 nM, the CC50 (SK-MEL-2) was over 100000 nM and the TGI (SK-MEL-2; read-out: TGI) was 268 to 481 nM. The GI50 (SN12C [3]; read-out: GI50) was 113 to 230 nM, the CC50 (SN12C [3]; [18]) was over 100000 nM and the growth at 0.01 µM (EKVX) was 83 to 89%. It also gave a growth at 0.01 µM (HOP-92) of 90 to 97%, a growth at 0.01 µM (NCI-H322M [4]) of 93 to 100% and a growth at 0.01 µM (HCC 2998) of 92 to 99%. It also gave a growth at 0.01 µM (KM12) of 85 to 88%, a growth at 0.01 µM (SF-539) of 88 to 92% and a growth at 0.01 µM (SNB-19) of 68 to 94%. For the same compound, the growth at 0.01 µM (OVCAR-5 [5]) was 95 to 97%, the growth at 0.01 µM (A498) was 103 to 107% and the growth at 0.01 µM (SN12C [6]) was 85 to 90%. It also gave a growth at 0.01 µM (T47D) of 71 to 84%, a growth at 0.1 µM (A549) of 61 to 77% and a growth at 0.1 µM (SNB-75) of 104 to 110%. It also gave a growth at 0.1 µM (LOX IMVI [7]) of 34 to 47%, a growth at 0.1 µM (MDA-MB-435) of 60 to 69% and a growth at 0.1 µM (MDA-MB-231 [8]) of 60 to 71%. For the same compound, the growth at 1 µM (SR [9]) was 5 to 6%, the growth at 1 µM (OVCAR-5 [10]) was 23 to 38% and the growth at 1 µM (MDA-MB-231 [11]) was -4%. For the same compound, the growth at 100 µM (SR [13]) was 2 to 5%, the growth at 0.01 µM (UACC-62 [16]) was 94 to 97% and the growth at 0.1 µM (UACC-62 [17]) was 75 to 81%. The IC50 (HMEC-1) was 3.5 nM.
